Test results taken from ChEMBL document CHEMBL3259693, “Multitarget drug discovery for tuberculosis and other infectious diseases” (J Med Chem, 2014).
In brackets after ≈: the same amount, converted by molar mass. Activity calls are given as the source filed them. The rule behind the calls is not given here.

Tests used:
[1] = Inhibition of Mycobacterium tuberculosis MenA
[2] = system: Mycobacterium tuberculosis; assay: Antimicrobial activity against Mycobacterium tuberculosis H37Rv; type: functional
[3] = system: Mycobacterium tuberculosis; assay: microbe, parasite or virus in culture; type: functional; details: ATCC 27294
[4] = system: Mycolicibacterium smegmatis; assay: microbe, parasite or virus in culture; type: functional; details: ATCC 700084
Bacillus subtilis = assay: Antimicrobial activity against Bacillus subtilis subsp. subtilis ATCC 6051 after 12 to 16 hrs by microbroth dilution method; type: functional, organism-based
Escherichia coli [5] = assay: microbe, parasite or virus in culture; type: functional, organism-based; details: ATCC 29425, 3 h
Saccharomyces cerevisiae = assay: Antimicrobial activity against Saccharomyces cerevisiae ATCC 208352 after 48 hrs by microbroth dilution method; type: functional, organism-based; details: ATCC 208352, 48 h
Candida albicans = assay: Antimicrobial activity against Candida albicans CAI-4; type: functional, organism-based
Plasmodium falciparum = assay: Antimicrobial activity against Plasmodium falciparum 3D7 by intraerythrocytic assay; type: functional, organism-based
MCF7 = assay: Cytotoxicity against human MCF7 cells assessed as growth inhibition by MTT assay; type: cell-based
[6] = Therapeutic index, ratio of IC50 for human MCF7 cells to IC50 for Plasmodium falciparum 3D7; type: cell-based; details: MCF7 cells versus Plasmodium falciparum 3D7, read-out: Ratio IC50
Escherichia coli [7] = assay: Ratio of IC50 for Escherichia coli ATCC 29425 in presence of 10% fetal bovine serum to IC50 for Escherichia coli ATCC 29425; type: functional
Method in brief: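 E. coli broth microdilution in LB. Culture was grown to OD600 ~0.4, diluted 500-fold, and exposed to compound from 0.3 mM, 2× serially diluted to 292 nM. Plates ran 3 h at 37 °C with or without 10% FBS. Viability was read by MTT at 570 nm, and IC50 was obtained by non-linear regression.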

[8] = Inhibition of Mycobacterium tuberculosis cis-farnesyl diphosphate synthase
[9] = Inhibition of Mycobacterium tuberculosis cis-decaprenyl diphosphate synthase
[10] = Inhibition of Plasmodium vivax geranylgeranyl diphosphate synthase
[11] = Inhibition of Staphylococcus aureus undecaprenyl diphosphate synthase
[12] = Inhibition of Escherichia coli undecaprenyl diphosphate synthase
[13] = Inhibition of Staphylococcus aureus farnesyl diphosphate synthase
[14] = target: T1, Geranylgeranyl pyrophosphate synthase (Homo sapiens, UniProt O95749); assay: Inhibition of human geranylgeranyl diphosphate synthase
T1 sequence (O95749 whole entry): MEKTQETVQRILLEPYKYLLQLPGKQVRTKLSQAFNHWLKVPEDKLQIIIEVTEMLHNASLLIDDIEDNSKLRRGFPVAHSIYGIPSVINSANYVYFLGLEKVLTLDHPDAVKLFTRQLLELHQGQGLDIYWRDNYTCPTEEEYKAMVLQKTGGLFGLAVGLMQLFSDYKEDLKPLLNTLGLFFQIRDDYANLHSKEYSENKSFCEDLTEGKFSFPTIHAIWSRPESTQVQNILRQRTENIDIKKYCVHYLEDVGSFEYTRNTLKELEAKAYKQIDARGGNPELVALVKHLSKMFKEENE

[15] = target: T2, 4,4'-diapophytoene synthase (Staphylococcus aureus, UniProt A9JQL9); assay: Inhibition of Staphylococcus aureus CrtM
T2 sequence (A9JQL9 whole entry): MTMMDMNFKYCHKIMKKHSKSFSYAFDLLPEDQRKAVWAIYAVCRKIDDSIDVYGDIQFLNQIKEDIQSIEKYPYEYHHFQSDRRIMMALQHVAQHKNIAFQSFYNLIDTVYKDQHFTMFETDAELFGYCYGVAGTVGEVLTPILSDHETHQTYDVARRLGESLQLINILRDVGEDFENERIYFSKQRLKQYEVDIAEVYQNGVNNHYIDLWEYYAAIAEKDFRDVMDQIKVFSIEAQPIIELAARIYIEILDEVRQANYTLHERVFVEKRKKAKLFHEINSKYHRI

Squalene synthase = target: T3, Squalene synthase (Homo sapiens, UniProt P37268); assay: Inhibition of human SQS
T3 sequence (P37268 whole entry): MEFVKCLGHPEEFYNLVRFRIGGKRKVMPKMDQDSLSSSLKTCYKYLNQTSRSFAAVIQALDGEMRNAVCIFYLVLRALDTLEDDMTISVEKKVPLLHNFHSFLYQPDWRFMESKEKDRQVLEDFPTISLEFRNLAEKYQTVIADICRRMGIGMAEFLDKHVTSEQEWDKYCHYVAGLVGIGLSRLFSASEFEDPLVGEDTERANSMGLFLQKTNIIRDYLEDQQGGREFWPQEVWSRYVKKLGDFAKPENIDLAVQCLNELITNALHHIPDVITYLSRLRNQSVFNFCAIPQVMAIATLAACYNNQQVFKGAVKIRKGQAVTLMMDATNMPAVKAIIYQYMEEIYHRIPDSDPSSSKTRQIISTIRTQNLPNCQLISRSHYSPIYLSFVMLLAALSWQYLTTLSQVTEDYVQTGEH

[16] = Inhibition of Mycobacterium smegmatis MenA; parameters: species or system Mycolicibacterium smegmatis
[17] = Inhibition of Mycobacterium smegmatis MenG using radiolabeled S-adenosylmethionine as substrate after 1 hr by liquid scintillation counting analysis; parameters: species or system Mycolicibacterium smegmatis
[18] = system: Mycolicibacterium smegmatis; assay: Inhibition of respiration in Mycobacterium smegmatis after 5 mins by methylene blue reduction assay in presence of NADH; type: functional, organism-based
[19] = system: Mycolicibacterium smegmatis; assay: Disruption of membrane potential in Mycobacterium smegmatis by DisC3(5) probe-based fluorescence spectrophotometry; type: functional, organism-based
[20] = Inhibition of Escherichia coli N-terminal strep-tagged MenA expressed in Escherichia coli C43 (DE3) assessed as demethylmenaquinone-3 formation after 30 mins by HPLC analysis
Escherichia coli [21] = assay: Induction of collapse in deltapH in Escherichia coli inverted membrane vesicles by 31P NMR spectroscopy; type: functional, organism-based
[22] = system: Mycobacterium tuberculosis; assay: Antimicrobial activity against Mycobacterium tuberculosis H37Rv incubated for 7 days measured after 28 days by resazurin microplate reduction assay; type: functional
Method in brief: (§1)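 Resazurin microplate reduction assay (REMA) on actively growing M. tuberculosis H37Rv. Drug tested from 10 ng/mL to 10 μg/mL. Medium was supplemented with 0, 10, 100 or 1000 μM menaquinone-4 (MK-4) to test quinone rescue. Activity was read as loss of resazurin reduction to fluorescent resorufin, giving an MIC.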

[23] = system: Mycobacterium tuberculosis; assay: Antimicrobial activity against nonreplicating streptomycin-starved Mycobacterium tuberculosis 18b at 1 ug/ml incubated for 7 days measured after 28 days by resazurin microplate reduction assay; type: functional
[24] = system: Mycobacterium tuberculosis; assay: Antimicrobial activity against Mycobacterium tuberculosis H37Rv incubated for 7 days measured after 28 days by resazurin microplate reduction assay in presence of MK-4; type: functional; method in brief: as §1
[25] = Inhibition of Mycobacterium smegmatis malate dehydrogenase using malate as substrate by MTT assay; parameters: species or system Mycolicibacterium smegmatis
Method in brief: (§2)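 M. smegmatis membrane preparation with 5 mM KCN. Dehydrogenase activity was followed as MTT reduction at 570 nm after adding substrate: NADH (Complex I plus NDH-2), deamino-NADH (Complex I only), succinate, malate or lactate. IC50 values were derived from these rates.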

[26] = Therapeutic index, ratio of IC50 for human MCF7 cells to MIC for Mycobacterium tuberculosis ATCC 27294; type: cell-based; details: MCF7 cells versus Mycobacterium tuberculosis ATCC 27294, read-out: TI
[27] = Inhibition of Mycobacterium smegmatis electron transport protein complex 1 using NADH as substrate by MTT assay; parameters: species or system Mycolicibacterium smegmatis; method in brief: as §2
[28] = Inhibition of Mycobacterium smegmatis NADH dehydrogenase using […] by MTT assay; parameters: species or system Mycolicibacterium smegmatis; method in brief: as §2
[29] = Inhibition of Mycobacterium smegmatis electron transport protein complex 1 using deamino-NADH as substrate by MTT assay; parameters: species or system Mycolicibacterium smegmatis; method in brief: as §2
[30] = Inhibition of Mycobacterium smegmatis succinate dehydrogenase using succinate as substrate by MTT assay; parameters: species or system Mycolicibacterium smegmatis; method in brief: as §2
[31] = Inhibition of Mycobacterium smegmatis lactate dehydrogenase using lactate as substrate by MTT assay; parameters: species or system Mycolicibacterium smegmatis; method in brief: as §2
[32] = system: Mycolicibacterium smegmatis; assay: Induction of collapse in deltapH in Mycobacterium smegmatis inverted membrane vesicles at 30 to 150 uM by 31P NMR spectroscopy; type: functional

SMILES: CC(C)=CCC/C(C)=C/CNCCNC1C2CC3CC(C2)CC1C3 (centres undefined) [SQ109]
- IC50 [1]: 9 µM
- MIC [2]: 0.7 µM (≈ 0.231 µg/mL)
- MIC [3]: 0.3 µM (≈ 0.0992 µg/mL)
- MIC [4]: 9.4 µM (≈ 3.11 µg/mL)
- IC50 (Bacillus subtilis): 23 µM
- IC50 (Escherichia coli [5]): 8.5 µM
- IC50 (Saccharomyces cerevisiae): 3.3 µM
- IC50 (Candida albicans): 10 µM
- IC50 (Plasmodium falciparum): 3 µM
- IC50 (MCF7): 18 µM
- selectivity ratio [6]: 18
- Ratio IC50 (Escherichia coli [7]): 1.6
- IC50 [8]: ≥ 50 µM
- IC50 [9]: ≥ 50 µM
- IC50 [10]: ≥ 50 µM
- IC50 [11]: ≥ 50 µM
- IC50 [12]: ≥ 50 µM
- IC50 [13]: ≥ 50 µM
- IC50 [14]: 4.5 µM
- IC50 [15]: 100 µM
- IC50 (Squalene synthase): 100 µM
- IC50 [16]: 4.8 µM
- IC50 [17]: 13 µM
- IC50 [18]: 58 µM
- EC50 [19]: 20 µg/mL (≈ 60.5 µM)
- IC50 [19]: 55 µM
- IC50 [20]: 3.3 µM
- IC50 (Escherichia coli [21]): 0.8 µM
- MIC [22]: 0.15 µg/mL (≈ 0.454 µM)
- MIC [23]: 1 µg/mL (≈ 3.03 µM)
- MIC [24]: 1 µg/mL
- IC50 [25]: 10 µg/mL (≈ 30.3 µM)
- selectivity ratio [26]: 120
- IC50 [27]: 30 µg/mL (≈ 90.8 µM)
- IC50 [28]: 30 µg/mL (≈ 90.8 µM)
- IC50 [29]: 30 µg/mL (≈ 90.8 µM)
- IC50 [30]: 30 µg/mL (≈ 90.8 µM)
- IC50 [31]: 30 µg/mL (≈ 90.8 µM)
- Activity [32]: Active
